# IDH1 mut inh: inhibitors of human IDH1 R132H; O75874; IDH1 R132H reductase, diaphorase/resazurin fluorescence, 60 min; inhibition, % at 10 µM; 0.18% of 70,000 active; in the data active = inhibition above about 34%; inconclusive = no clear call, values can overlap the other calls; inactive = below about 11%
# Target sequence (O75874 whole entry R132H): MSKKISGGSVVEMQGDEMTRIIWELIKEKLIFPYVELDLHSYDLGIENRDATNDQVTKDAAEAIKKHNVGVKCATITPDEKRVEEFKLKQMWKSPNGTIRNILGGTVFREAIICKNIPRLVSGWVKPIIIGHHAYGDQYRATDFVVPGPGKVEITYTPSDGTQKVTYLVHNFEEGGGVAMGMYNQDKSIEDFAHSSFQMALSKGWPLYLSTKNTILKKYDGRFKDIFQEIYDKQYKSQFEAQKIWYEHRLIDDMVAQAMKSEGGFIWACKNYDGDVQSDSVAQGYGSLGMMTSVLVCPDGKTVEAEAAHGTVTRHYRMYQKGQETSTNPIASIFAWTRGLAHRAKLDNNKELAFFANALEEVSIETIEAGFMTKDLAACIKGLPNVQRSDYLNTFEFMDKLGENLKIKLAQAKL
# KDM4C inh: KDM4C (human) demethylase inhibition. Q9H3R0. GST-KDM4C 2-372, H3K9me3 peptide, LANCE TR-FRET. inhibition, % at 12.5 µM. 0.15% of 96,000 active;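 active = mean replicate inhibition above about 25%, with at least 55% of replicates also reaching it, limit read from the data, passing the limit was not always enough; inconclusive = only one of those two conditions met; inactive = neither condition met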
#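 Material: GST-tagged GASC-1 (JMJD2C) catalytic fragment, aa 2-372. Input: enzyme final amount 10 nM. Medium: HEPES buffer, pH 7.5, plus ascorbate. Reagent: H3K9me3 peptide substrate, Fe(II), 2-oxoglutarate. Doses: single dose. Times: reaction 30 min RT, detection step 1 h RT. Measured by: LANCE TR-FRET. Evaluation: Fall in 671/618 emission ratio as inhibition.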
# T cruzi growth-1: inhibitors of T. cruzi proliferation; T. cruzi beta-gal in NIH3T3, GalScreen luminescence, 90 h; inhibition, % at 8.34 µM; 5.9% of 77,000 active; AID 624255;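 active = mean inhibition above about 93%, with at least 55% of replicates each passing it, limit read from the data, passing the limit was not always enough; inconclusive = only one of those two conditions holds; inactive = neither condition holds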
# T cruzi growth-2: blocks T. cruzi growth in NIH3T3 host cells; shares compounds with T cruzi growth-1; T. cruzi beta-gal in NIH3T3, GalScreen luminescence, 90 h; AID 651739; inhibition, % at 8.35 µM; 72% of 5,600 active;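 active = mean replicate inhibition above about 95% and at least 55% of replicates individually reaching it, limit read from the data; inconclusive = only one of the two criteria is met; inactive = neither criterion is met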
# T cruzi growth-3: Trypanosoma cruzi proliferation inhibition | 21% of 5,600 active | T. cruzi beta-gal in NIH3T3, GalScreen luminescence, 90 h | inhibition, % at 2.09 µM | shares compounds with T cruzi growth-1 | AID 651740;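 active = mean inhibition above about 95%, with at least 55% of replicates also reaching it, limit read from the data; inconclusive = meets just one of the two conditions; inactive = meets neither condition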
# NIH3T3 tox: NIH/3T3 (mouse) viability loss; cytotoxicity (signal decrease), % at 8.35 µM; shares compounds with T cruzi growth-1; AID 651742; 14% of 5,600 active; NIH/3T3 viability, CellTiter-Glo ATP luminescence, 90 h;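 active = mean signal decrease across replicates above about 35% based on untreated-well scatter, with enough replicates individually passing, limit read from the data; inconclusive = no rule stated though some were filed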
# NIH3T3 tox 2: NIH/3T3 (mouse) viability loss | AID 651744 | inhibition, % at 24.9 µM | shares compounds with T cruzi growth-1 | 56% of 5,600 active | NIH/3T3 viability, CellTiter-Glo ATP luminescence, 90 h;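 active = mean loss of cell viability signal at or above a set limit, and enough replicates individually reaching it; inconclusive = meets only the mean limit or only the replicate share; inactive = meets neither condition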
# Hits are given with their value; n = inactive; u = inconclusive; x = no result shown; ! = not confirmed by another sample. Shown is part of a subset that was picked to be rich in hits.
SMILES,IDH1 mut inh,KDM4C inh,T cruzi growth-1,T cruzi growth-2,T cruzi growth-3,NIH3T3 tox,NIH3T3 tox 2
O=C(CCCCCC(=O)NN=C1CCCCCCC1)NO,n,x,x,x,x,x,x
COc1cccc(S(=O)(=O)NCC(=O)N2CCCCC2C)c1 (stereo not given),n,x,x,x,x,x,x
C[C@@H]1CN([C@@H](C)CO)C(=O)c2cc(/C=C/c3ccccc3)cnc2O[C@H]1CN(C)S(=O)(=O)c1ccccc1F,n,n,123,108,n,n,u
C[C@@H]1CCCCO[C@@H](CN(C)Cc2ccc(Cl)c(Cl)c2)[C@H](C)CN([C@H](C)CO)C(=O)c2cc(NC(=O)CCC(F)(F)F)ccc2O1,n,n,u,n,104,n,103
O=S(=O)(Cc1ccccc1)N1CCCCN2[C@H](CO)[C@@H](c3ccc(-c4cccnc4)cc3)[C@@H]2C1,x,n,n,x,x,x,x
C[C@H](CO)N1C[C@H](C)[C@@H](CN(C)Cc2ccncc2)Oc2cc(-c3ccccc3F)ccc2S1(=O)=O,n,n,114.2,96.0,100.3,59.3,97.8
C[C@@H]1CN([C@@H](C)CO)S(=O)(=O)c2ccc(-c3ccc(F)cc3)cc2O[C@@H]1CN(C)C(=O)Nc1ccccc1F,n,n,98,102,n,n,n
COc1ccccc1C#Cc1ccc2c(c1)O[C@@H](CN(C)Cc1cccnc1)[C@@H](C)CN([C@H](C)CO)S2(=O)=O,x,n,x,x,x,x,x
CC(C)NC(=O)Nc1ccc2c(c1)C(=O)N([C@@H](C)CO)C[C@@H](C)[C@H](CN(C)Cc1ccccc1)OCCCC[C@H](C)O2,n,n,102.0!,n,n,n,n
Cc1noc(C)c1S(=O)(=O)Nc1cccc2c1O[C@@H](CN(C)Cc1ccc(-c3ccccc3)cc1)[C@@H](C)CN([C@@H](C)CO)C2=O,n,n,n,x,x,x,x
Cc1ccccc1OCC(=O)Nc1cccc(-c2nc3ccccc3s2)c1,n,x,x,x,x,x,x
C[C@@H]1CCCCO[C@@H](CN(C)C)[C@H](C)CN([C@@H](C)CO)C(=O)c2cc(NC(=O)Nc3ccc(F)cc3)ccc2O1,n,n,n,x,x,x,x
O=S(=O)(Cc1ccccc1)N1CCCCN2[C@H](CO)[C@@H](c3ccc(-c4ccc(F)cc4)cc3)[C@H]2C1,x,n,u,103,n,35,105
CN1C(=O)c2cc(NS(=O)(=O)c3ccc(Cl)cc3)ccc2OC[C@@H]2O[C@@H](CC(=O)N3CCc4ccccc4C3)CC[C@@H]21,x,n,n,x,x,x,x
C[C@H](CO)N1C[C@H](C)[C@H](CN(C)Cc2ccccc2)OCCCC[C@H](C)Oc2ccc(NS(=O)(=O)c3ccc(Cl)cc3)cc2C1=O,x,n,107,u,u,u,104
C[C@@H]1CN([C@@H](C)CO)C(=O)c2cc(NC(=O)NC3CCCCC3)ccc2O[C@H]1CN(C)Cc1ccc(-c2ccccc2)cc1,n,n,108,102,n,38,43
C[C@H](CO)N1C[C@H](C)[C@H](CN(C)Cc2ccc(-c3ccccc3)cc2)Oc2cc(C#CC(C)(C)O)ccc2S1(=O)=O,x,n,121.7,n,115.7,51.1,104.0
C[C@@H]1CN([C@@H](C)CO)C(=O)c2cc(NC(=O)Cc3ccccc3)ccc2O[C@H]1CN(C)CC1CCCCC1,x,n,u,n,n,n,n
COC(CC(c1c(O)cc2cc(C)oc(=O)c2c1O)c1c(O)cc2cc(C)oc(=O)c2c1O)C(=O)O (stereo not given),n,x,x,x,x,x,x
CN(CCO)c1ccc(/C=N/NC(=O)CCCCCCC(=O)Nc2ccccc2O)cc1,n,x,x,x,x,x,x
COC(=O)c1ccccc1NC(=O)C(C)NS(=O)(=O)c1ccc(Cl)cc1 (stereo not given),n,x,x,x,x,x,x
CN(C)CCCN1C(=O)[C@@]2(Cc3ccccc31)c1ccccc1C(=O)N(Cc1ccccc1)[C@H]2c1ccc(CO)cc1,n,x,x,x,x,x,x
C[C@H]1CN([C@@H](C)CO)S(=O)(=O)c2ccc(C3=CCCC3)cc2O[C@H]1CN(C)C(=O)C1CCC1,n,n,n,x,x,x,x
CCc1csc(N2[C@H](C#N)[C@H](c3ccc(C#Cc4ccc(F)cc4)cc3)[C@H]2CO)n1,x,n,n,x,x,x,x
C[C@H](CO)N1C[C@H](C)[C@@H](CN(C)S(=O)(=O)c2cn(C)cn2)Oc2cc(C#Cc3ccc(F)cc3)ccc2S1(=O)=O,n,n,107,96,n,n,25
SMILES,IDH1 mut inh,KDM4C inh,T cruzi growth-1,T cruzi growth-2,T cruzi growth-3,NIH3T3 tox,NIH3T3 tox 2
COc1ccc2c3c(n(C)c2c1)[C@@H](CO)N(C(=O)C1CCCC1)CC31CCN(C(=O)CC2CC2)CC1,x,n,x,x,x,x,x
CC(C)=CCc1c(O)c(CC=C(C)C)c2c(c1O)C(=O)CC(c1ccc(O)cc1O)O2 (stereo not given),n,x,x,x,x,x,x
Cc1ccc(S(=O)(=O)N(C)C[C@H]2Oc3cc(C#CC4CCCC4)ccc3S(=O)(=O)N([C@@H](C)CO)C[C@@H]2C)cc1,n,n,121.2,97.2,108.8,n,43.5
COc1ccc(C(=O)CSc2n[nH]c(-c3ccccc3)n2)cc1[N+](=O)[O-],n,x,x,x,x,x,x
Cc1cccc(S(=O)(=O)N2CCCCN3[C@H](CO)[C@H](c4ccc(C#CC(C)C)cc4)[C@H]3C2)c1,x,n,n,x,x,x,x
O=C(CCc1nc(-c2ccccc2Cl)no1)Nc1cccc([N+](=O)[O-])c1,n,x,x,x,x,x,x
COc1ccccc1C#Cc1ccc([C@H]2[C@@H](CO)N3CCCCN(S(C)(=O)=O)C[C@H]23)cc1,x,n,n,x,x,x,x
COc1cccc(NC(=O)CSc2nnc(-c3ccccc3F)n2-c2ccccc2)c1,n,x,x,x,x,x,x
C[C@H](CO)N1C[C@H](C)[C@@H](CN(C)Cc2ccc(-c3ccccc3)cc2)Oc2cc(C#CC(C)(C)O)ccc2S1(=O)=O,n,n,117.1,95.1,115.5,113.9,104.4
O=[N+]([O-])c1cc(C(F)(F)F)ccc1NCCNS(=O)(=O)c1ccc2ccccc2c1,n,x,x,x,x,x,x
COc1cc(NC(=O)CN(C)S(=O)(=O)c2ccc3ccccc3c2)cc(OC)c1,n,x,x,x,x,x,x
CCOC(=O)c1c(CSc2nc(C)cc(C)n2)nc2c3ccccc3ccn12,n,x,x,x,x,x,x
C[C@@H]1CN([C@@H](C)CO)S(=O)(=O)c2ccc(C#CC3CC3)cc2O[C@H]1CN(C)Cc1ccccc1,n,n,119.8,95.0,n,49.6,106.3
O=C(c1cccc(F)c1)N1CC2(C1)[C@H](c1ccccc1)[C@H](CO)N2C(=O)C1CCCC1,x,n,x,x,x,x,x
C[C@H](CO)N1C[C@H](C)[C@H](CN(C)C(=O)Nc2ccccc2F)Oc2ncc(/C=C/c3ccccc3)cc2C1=O,n,n,n,x,x,x,x

# Compound activity deposited in PubChem BioAssay by Broad Institute.
